According to ChEMBL document CHEMBL2346570, “Small-molecule inhibitors of cytokine-mediated STAT1 signal transduction in β-cells with improved aqueous solubility” (J Med Chem, 2013):
Values after ≈ are worked out from the molar mass of the structure shown. Active and inactive are the calls of the source. No cut-off for these calls is given here.

Assays:
[1] = Cytoprotective activity in rat INS-1E cells assessed as suppression of cytokine-induced caspase-3/7 activation after 48 hrs by luminescence assay relative to control; format: functional
Outline: (§1)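 INS-1E β-cells exposed to a cytokine mixture (IFN-γ at 500 ng/mL; IL-1β and TNF-α lowered 20- and 10-fold from standard levels) with compound for 48 h; caspase-3/7 activation read as apoptosis. IC50 from dose-response in three replicates; maximum activity expressed as % rescue from cytokine-induced caspase-3/7 activation.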

[2] = Cytoprotective activity in rat INS-1E cells assessed as suppression of cytokine-induced caspase-3/7 activation after 48 hrs by luminescence assay; format: functional, cell-based; outline: as §1
[3] = Thermodynamic solubility in PBS at pH 7.4 after 24 hrs by UPLC-MS analysis; format: physicochemical; conditions: for solubility thermodynamic at 24 h: PBS, pH 7.4, read-out: Therm_solubility
Outline: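 Thermodynamic solubility assay in phosphate buffered saline, pH 7.4.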

INS-1E [4] = test: Inhibition of IFNgamma-induced JAK1/JAK2 signaling in rat INS-1E cells assessed as STAT1 nuclear translocation at 10 uM after 30 mins by immunofluorescence assay; format: cell-based
Outline: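 IFN-γ-stimulated INS-1E β-cells, with or without compound, for 30 min; cells fixed and STAT1 subcellular (cytoplasm vs nucleus) localization monitored by immunofluorescence imaging.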

INS-1E [5] = test: Effect on total STAT1 level in rat INS-1E cells at 10 uM after 30 mins by Western blotting analysis; format: functional, cell-based
INS-1E [6] = test: Inhibition of JAK1/JAK2 in rat INS-1E cells assessed as inhibition of IFNgamma-induced STAT1 phosphorylation at Tyr701 and Ser727 at 10 uM after 30 mins by Western blotting analysis; format: cell-based
Outline: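 INS-1E β-cells treated with IFN-γ with or without compound for 30 min; STAT1 phosphorylation at Tyr701 and Ser727 assessed by Western blotting.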

| IC50 [2] | solubility thermodynamic at 24 h [3] | Therm_solubility ([3]; buffer, pH 7.4, 24 h) | Compound | %max [1] | inhibition (INS-1E [4]) | inhibition (INS-1E [5]) | inhibition (INS-1E [6]) |
| --- | --- | --- | --- | --- | --- | --- | --- |
| 1.05 µM | 0.7 µM (≈ 0.473 µg/mL) | – | C[C@@H]1CN([C@@H](C)CO)C(=O)c2cccc(NC(=O)Nc3nccc4ccccc34)c2O[C@H]1CN(C)S(=O)(=O)c1ccc2c(c1)OCCO2 | 21% | – | – | – |
| 1.66 µM | – | 0.1 µM | C[C@@H]1CN([C@@H](C)CO)C(=O)c2cccc(NC(=O)Nc3cccc4ccccc34)c2O[C@H]1CN(C)S(=O)(=O)c1ccc2c(c1)OCCO2 | 71% | Active | inactive | Active |
| 3.26 µM | 1.8 µM (≈ 1.22 µg/mL) | – | C[C@@H]1CN([C@@H](C)CO)C(=O)c2cccc(NC(=O)Nc3cccc4cccnc34)c2O[C@H]1CN(C)S(=O)(=O)c1ccc2c(c1)OCCO2 | 69% | Active | inactive | Active |
| 4.1 µM | 84.9 µM (≈ 57.4 µg/mL) | – | C[C@@H]1CN([C@@H](C)CO)C(=O)c2cccc(NC(=O)Nc3cncc4ccccc34)c2O[C@H]1CN(C)S(=O)(=O)c1ccc2c(c1)OCCO2 | 31% | – | – | – |
| 4.74 µM | 11.2 µM (≈ 7.71 µg/mL) | – | C[C@@H]1CN([C@@H](C)CO)C(=O)c2cccc(NC(=O)N(C)c3cccc4ccccc34)c2O[C@H]1CN(C)S(=O)(=O)c1ccc2c(c1)OCCO2 | 15% | – | – | – |
| > 20 µM | 30.3 µM (≈ 20.5 µg/mL) | – | C[C@@H]1CN([C@@H](C)CO)C(=O)c2cccc(NC(=O)Nc3ccnc4ccccc34)c2O[C@H]1CN(C)S(=O)(=O)c1ccc2c(c1)OCCO2 | – | – | – | – |
| 4.65 µM | 60.5 µM (≈ 40.9 µg/mL) | – | C[C@@H]1CN([C@@H](C)CO)C(=O)c2cccc(NC(=O)Nc3cccc4cnccc34)c2O[C@H]1CN(C)S(=O)(=O)c1ccc2c(c1)OCCO2 | 59% | – | – | – |
| > 20 µM | 0.1 µM (≈ 0.0689 µg/mL) | – | C[C@@H]1CN([C@@H](C)CO)C(=O)c2cccc(NC(=O)NCc3cccc4ccccc34)c2O[C@H]1CN(C)S(=O)(=O)c1ccc2c(c1)OCCO2 | – | inactive | inactive | inactive |
| 1.62 µM | 138 µM (≈ 93.6 µg/mL) | – | C[C@@H]1CN([C@@H](C)CO)C(=O)c2cccc(NC(=O)Nc3cccc4ncccc34)c2O[C@H]1CN(C)S(=O)(=O)c1ccc2c(c1)OCCO2 | 41% | – | – | – |
| – | 101 µM (≈ 68.5 µg/mL) | – | C[C@@H]1CN([C@@H](C)CO)C(=O)c2cccc(NC(=O)Nc3cccc4ccncc34)c2O[C@H]1CN(C)S(=O)(=O)c1ccc2c(c1)OCCO2 | – | – | – | – |
